Series [1] has as its system Mus musculus. Put plainly: Toxicity in human HCT116 cells xenografted Rag1 knockout mouse assessed as body weight loss at 20 mg/kg, ip qd measured after 10 days relative to untreated control. In kind it is organism-based, HCT-116. Also on record: dose 20 mg/kg, route intraperitoneal. The note with it: in vivo, 240 h. A digest of the protocol: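 Female specific-pathogen-free Rag1−/− mice carrying subcutaneous HCT-116 tumours, given 20 mg/kg ip daily for 14 days in a DMSO/PEG-400/hydroxypropyl-β-cyclodextrin/water vehicle; controls received vehicle; n = 7 per group. Bodyweight recorded daily; mice culled if loss exceeded 20% of starting weight.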

Series [2] deals with T1, Phosphatidylinositol 4,5-bisphosphate 3-kinase catalytic subunit alpha isoform (Homo sapiens, UniProt P42336, H1047R). The series can be described thus: Inhibition of PI3K […] H1047R mutant-mediated PKB phosphorylation at Ser473 in human HCT116 cells after 15 mins by immunoblot analysis. The format is cell-based, HCT-116. The essentials: (§1)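 HCT-116 cells in MEM alpha with 10% FBS and penicillin/streptomycin were seeded, grown 1 day, then serum-starved overnight. They were exposed to a range of inhibitor concentrations in DMSO (0.1% final) for 15 min, then stimulated with 500 nM insulin for 5 min. Phospho-PKB (Ser473 or Thr308) was detected by immunoblotting.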
T1 sequence (P42336 whole entry H1047R, canonical isoform): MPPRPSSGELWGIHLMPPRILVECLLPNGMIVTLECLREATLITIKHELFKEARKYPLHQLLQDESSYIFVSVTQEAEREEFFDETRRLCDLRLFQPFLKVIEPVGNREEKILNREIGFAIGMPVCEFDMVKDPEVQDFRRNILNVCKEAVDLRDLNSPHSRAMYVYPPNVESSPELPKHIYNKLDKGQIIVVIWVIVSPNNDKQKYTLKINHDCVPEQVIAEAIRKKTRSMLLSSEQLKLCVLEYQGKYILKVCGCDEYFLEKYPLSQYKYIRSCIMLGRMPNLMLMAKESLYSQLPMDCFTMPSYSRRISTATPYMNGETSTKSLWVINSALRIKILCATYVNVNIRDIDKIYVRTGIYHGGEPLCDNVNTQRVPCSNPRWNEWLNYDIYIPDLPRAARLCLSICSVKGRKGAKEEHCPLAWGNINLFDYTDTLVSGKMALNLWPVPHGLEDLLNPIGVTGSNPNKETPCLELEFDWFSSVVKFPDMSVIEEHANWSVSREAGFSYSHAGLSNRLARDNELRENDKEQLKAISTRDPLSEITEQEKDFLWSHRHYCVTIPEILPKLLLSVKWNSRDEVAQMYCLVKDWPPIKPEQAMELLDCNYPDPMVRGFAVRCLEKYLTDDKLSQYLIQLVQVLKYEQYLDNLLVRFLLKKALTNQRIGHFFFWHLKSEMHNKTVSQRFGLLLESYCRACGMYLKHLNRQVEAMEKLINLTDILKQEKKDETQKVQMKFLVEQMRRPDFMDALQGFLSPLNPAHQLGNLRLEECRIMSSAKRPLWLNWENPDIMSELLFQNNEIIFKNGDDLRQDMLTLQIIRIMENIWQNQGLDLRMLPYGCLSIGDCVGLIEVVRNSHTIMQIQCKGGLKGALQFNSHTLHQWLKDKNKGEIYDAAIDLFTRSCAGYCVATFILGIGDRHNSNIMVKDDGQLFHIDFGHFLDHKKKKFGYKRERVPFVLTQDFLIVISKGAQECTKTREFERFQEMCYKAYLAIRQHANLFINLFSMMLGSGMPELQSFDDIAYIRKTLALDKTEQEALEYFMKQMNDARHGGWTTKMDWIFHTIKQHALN

Series [3] addresses Phosphatidylinositol 4,5-bisphosphate 3-kinase catalytic subunit alpha isoform (Homo sapiens, UniProt P42336). The following applies: 100 nM.
Series [4] addresses High affinity nerve growth factor receptor (Homo sapiens) (UniProt P04629). Put plainly: Inhibition of TrkA assessed as residual activity at 1 uM.
Series [5] deals with Mitogen-activated protein kinase 14 (Homo sapiens) (UniProt Q16539). The series can be described thus: Inhibition of p38alpha assessed as residual activity at 10 uM.
Mitogen-activated protein kinase 14 (Homo sapiens), sequence (Q16539 whole entry): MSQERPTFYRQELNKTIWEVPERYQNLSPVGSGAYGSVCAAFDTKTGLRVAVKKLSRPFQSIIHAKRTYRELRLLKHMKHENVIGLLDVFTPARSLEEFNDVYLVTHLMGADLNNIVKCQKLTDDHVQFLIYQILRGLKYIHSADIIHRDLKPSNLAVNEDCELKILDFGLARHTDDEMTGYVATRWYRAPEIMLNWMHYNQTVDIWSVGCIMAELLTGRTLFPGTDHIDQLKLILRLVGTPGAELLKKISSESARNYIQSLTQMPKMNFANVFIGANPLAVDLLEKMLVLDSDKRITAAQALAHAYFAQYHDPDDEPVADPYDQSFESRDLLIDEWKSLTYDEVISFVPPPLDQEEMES
Series [6] shares this target. The series can be described thus: Inhibition of p38alpha assessed as residual activity at 1 uM.
The target of series [7] is Misshapen-like kinase 1 (Homo sapiens) (UniProt Q8N4C8). The series can be described thus: Inhibition of MINK1 assessed as residual activity at 1 uM.
The target of series [8] is Insulin receptor (Homo sapiens) (UniProt P06213). The series can be described thus: Inhibition of IR assessed as residual activity at 10 uM.
Insulin receptor (Homo sapiens), sequence (P06213 28-758 limits assumed): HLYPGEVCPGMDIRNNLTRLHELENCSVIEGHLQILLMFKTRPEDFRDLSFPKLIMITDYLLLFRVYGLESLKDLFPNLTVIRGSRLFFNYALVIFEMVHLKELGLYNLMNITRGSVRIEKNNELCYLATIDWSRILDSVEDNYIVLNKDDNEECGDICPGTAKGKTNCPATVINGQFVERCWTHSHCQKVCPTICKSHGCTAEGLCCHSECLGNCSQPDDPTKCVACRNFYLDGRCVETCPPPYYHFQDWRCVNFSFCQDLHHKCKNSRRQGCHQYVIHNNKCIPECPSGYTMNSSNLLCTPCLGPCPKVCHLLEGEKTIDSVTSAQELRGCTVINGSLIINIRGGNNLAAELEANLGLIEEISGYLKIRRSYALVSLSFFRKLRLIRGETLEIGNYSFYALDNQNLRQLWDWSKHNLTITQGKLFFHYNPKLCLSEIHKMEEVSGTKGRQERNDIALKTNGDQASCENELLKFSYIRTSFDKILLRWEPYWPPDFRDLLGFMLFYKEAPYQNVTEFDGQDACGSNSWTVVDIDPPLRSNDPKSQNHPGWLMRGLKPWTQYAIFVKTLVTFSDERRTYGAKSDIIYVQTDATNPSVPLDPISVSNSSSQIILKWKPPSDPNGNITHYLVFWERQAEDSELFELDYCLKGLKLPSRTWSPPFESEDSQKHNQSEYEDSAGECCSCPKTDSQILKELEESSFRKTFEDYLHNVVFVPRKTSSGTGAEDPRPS
Insulin receptor (Homo sapiens), sequence (P06213 763-1382 limits assumed): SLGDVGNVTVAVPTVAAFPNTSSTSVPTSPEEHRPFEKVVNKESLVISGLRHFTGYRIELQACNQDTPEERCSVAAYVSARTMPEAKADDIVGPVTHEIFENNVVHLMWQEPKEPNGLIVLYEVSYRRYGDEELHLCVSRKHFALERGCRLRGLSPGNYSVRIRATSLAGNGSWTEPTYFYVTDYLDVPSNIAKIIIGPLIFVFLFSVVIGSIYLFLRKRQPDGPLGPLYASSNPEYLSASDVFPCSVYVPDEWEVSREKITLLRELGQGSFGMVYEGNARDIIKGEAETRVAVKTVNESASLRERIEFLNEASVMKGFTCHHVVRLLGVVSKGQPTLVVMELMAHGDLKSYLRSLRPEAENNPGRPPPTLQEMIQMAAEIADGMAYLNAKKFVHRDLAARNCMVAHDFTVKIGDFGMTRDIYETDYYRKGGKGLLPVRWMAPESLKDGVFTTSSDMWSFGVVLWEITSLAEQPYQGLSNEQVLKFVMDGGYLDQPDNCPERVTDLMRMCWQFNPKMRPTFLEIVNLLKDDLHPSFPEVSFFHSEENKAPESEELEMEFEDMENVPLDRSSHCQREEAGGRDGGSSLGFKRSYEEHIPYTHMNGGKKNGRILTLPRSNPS
The target in series [9] is Ribosomal protein S6 kinase alpha-1 (Homo sapiens) (UniProt Q15418). Put plainly: Inhibition of RSK1 assessed as residual activity at 1 uM.
Ribosomal protein S6 kinase alpha-1 (Homo sapiens), sequence (Q15418 whole entry): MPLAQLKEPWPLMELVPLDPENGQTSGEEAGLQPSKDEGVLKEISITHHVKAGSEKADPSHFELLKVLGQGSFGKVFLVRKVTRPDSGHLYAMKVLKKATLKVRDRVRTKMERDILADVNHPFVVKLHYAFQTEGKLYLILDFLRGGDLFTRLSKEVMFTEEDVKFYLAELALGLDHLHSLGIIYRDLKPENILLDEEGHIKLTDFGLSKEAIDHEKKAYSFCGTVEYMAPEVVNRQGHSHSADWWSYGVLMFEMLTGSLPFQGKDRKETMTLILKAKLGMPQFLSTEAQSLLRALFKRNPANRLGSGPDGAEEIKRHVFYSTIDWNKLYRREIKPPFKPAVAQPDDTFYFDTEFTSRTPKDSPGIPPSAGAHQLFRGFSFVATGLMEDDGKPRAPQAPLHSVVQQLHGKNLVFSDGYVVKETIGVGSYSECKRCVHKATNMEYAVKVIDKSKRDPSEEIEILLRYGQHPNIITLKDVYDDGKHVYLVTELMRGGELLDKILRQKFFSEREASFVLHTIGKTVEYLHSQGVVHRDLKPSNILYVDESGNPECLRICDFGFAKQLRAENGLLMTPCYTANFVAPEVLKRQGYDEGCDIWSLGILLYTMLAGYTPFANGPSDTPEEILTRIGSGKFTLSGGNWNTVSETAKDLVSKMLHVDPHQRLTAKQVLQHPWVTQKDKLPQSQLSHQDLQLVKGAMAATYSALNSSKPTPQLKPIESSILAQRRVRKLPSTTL
The target of series [10] is Insulin receptor (Homo sapiens) (UniProt P06213). The series can be described thus: Inhibition of IR assessed as residual activity at 1 uM.
Series [11] deals with T1, Phosphatidylinositol 4,5-bisphosphate 3-kinase catalytic subunit alpha isoform. Put plainly: Inhibition of recombinant PI3K p110alpha H1047R mutant using L-alpha-phosphatidylinositol as substrate and [gamma33P]ATP after 60 mins by thin layer chromatographic technique.
Series [12] is described as follows: Inhibition of PKA assessed as residual activity at 1 uM.
Series [13] concerns the target Dual specificity mitogen-activated protein kinase kinase 1 (Homo sapiens) (UniProt Q02750). The series can be described thus: Inhibition of MKK1 assessed as residual activity at 1 uM.
Series [14] is described as follows: Cytotoxicity against human NZOV9 cells expressing p110alpha Y1021C mutant assessed as inhibition of [3H]thymidine incorporation after 5 days. In kind it is functional, cell-based. A digest of the protocol:
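Early-passage lab-derived lines in α-MEM with insulin, transferrin, selenite and 5% FBS. Seeded at 1000 cells/well; drug added in 10-fold steps up to 20 µM. Incubated five days under 5% O₂/5% CO₂/90% N₂, with ³H-thymidine (0.04 µCi/well) over the last 6 h. Duplicates per dose; least-squares exponential fit; IC50 is the concentration giving 50% less incorporation.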

A short description of series [15]: Inhibition of DNA-PK.
The target of series [16] is T1, Phosphatidylinositol 4,5-bisphosphate 3-kinase catalytic subunit alpha isoform. Put plainly: Inhibition of PI3K […] H1047R mutant-mediated PKB phosphorylation at Thr308 in human HCT116 cells after 15 mins by immunoblot analysis. The format is cell-based, HCT-116. A digest of the protocol: as §1
Series [17] concerns the target Phosphatidylinositol 4,5-bisphosphate 3-kinase catalytic subunit beta isoform (Homo sapiens, UniProt P42338). Put plainly: Inhibition of recombinant PI3K p110beta using L-alpha-phosphatidylinositol as substrate and [gamma33P]ATP after 60 mins by thin layer chromatographic technique. A digest of the protocol: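 In-house recombinant class Ia PI3K isoform (0.1 µg) with L-α-phosphatidylinositol substrate in lipid kinase buffer (Tris–HCl pH 7.4, NaCl, EDTA), 1% DMSO final. Started with ATP mix (5 mM MgCl₂, 100 µM ATP plus [γ-³³P]ATP), 1 h at room temperature, stopped with 1 M HCl. Lipids extracted in two steps, separated by TLC, read by phosphorimager. Nine inhibitor concentrations; IC50 averaged over two experiments.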

The test system of series [18] is Mus musculus. Put plainly: Toxicity in human HCT116 cells xenografted Rag1 knockout mouse assessed as mortality at 20 mg/kg, ip qd for 14 days. The format is organism-based, HCT-116. Also on record: dose 20 mg/kg, route intraperitoneal. The note with it: in vivo, 336 h. A digest of the protocol: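 Age-matched specific pathogen-free female Rag1-/- mice bearing subcutaneous HCT-116 tumours (5 × 10⁶ cells inoculated in PBS), n = 7 per group. Drug given ip at 20 mg/kg once daily for 14 days in 7.5% DMSO/42.5% PEG-400/20% 2-hydroxypropyl-β-cyclodextrin/30% water; controls received vehicle alone. Bodyweight recorded daily; mice culled when weight loss exceeded 20% of starting weight.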

Calls of active or inactive are those of the source. No cut-off for these calls is given here.

High affinity nerve growth factor receptor (Homo sapiens), sequence (P04629 33-796 limits assumed): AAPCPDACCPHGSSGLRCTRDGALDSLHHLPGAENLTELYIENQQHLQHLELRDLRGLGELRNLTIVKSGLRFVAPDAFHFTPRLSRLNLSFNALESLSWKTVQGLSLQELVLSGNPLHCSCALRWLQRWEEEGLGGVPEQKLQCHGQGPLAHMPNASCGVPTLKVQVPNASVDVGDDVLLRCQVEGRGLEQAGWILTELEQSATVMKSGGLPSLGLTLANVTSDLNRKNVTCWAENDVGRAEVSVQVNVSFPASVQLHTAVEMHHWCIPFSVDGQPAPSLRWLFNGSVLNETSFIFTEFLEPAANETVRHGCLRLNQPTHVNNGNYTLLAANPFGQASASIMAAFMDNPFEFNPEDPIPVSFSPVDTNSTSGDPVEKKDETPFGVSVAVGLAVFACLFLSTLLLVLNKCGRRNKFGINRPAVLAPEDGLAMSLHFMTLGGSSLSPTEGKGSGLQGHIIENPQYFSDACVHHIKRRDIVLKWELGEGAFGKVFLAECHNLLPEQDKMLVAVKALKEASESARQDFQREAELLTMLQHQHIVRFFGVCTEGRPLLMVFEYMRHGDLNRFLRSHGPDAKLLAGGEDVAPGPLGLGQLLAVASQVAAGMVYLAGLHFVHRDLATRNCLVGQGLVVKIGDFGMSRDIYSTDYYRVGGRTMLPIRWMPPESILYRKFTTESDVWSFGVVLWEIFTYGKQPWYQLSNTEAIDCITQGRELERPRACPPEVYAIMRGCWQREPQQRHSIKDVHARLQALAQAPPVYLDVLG
Phosphatidylinositol 4,5-bisphosphate 3-kinase catalytic subunit alpha isoform (Homo sapiens, UniProt P42336), sequence (P42336 whole entry, canonical isoform): as the sequence (P42336 whole entry H1047R, canonical isoform) above, with R1047H counted along it
Dual specificity mitogen-activated protein kinase kinase 1 (Homo sapiens), sequence (Q02750 whole entry): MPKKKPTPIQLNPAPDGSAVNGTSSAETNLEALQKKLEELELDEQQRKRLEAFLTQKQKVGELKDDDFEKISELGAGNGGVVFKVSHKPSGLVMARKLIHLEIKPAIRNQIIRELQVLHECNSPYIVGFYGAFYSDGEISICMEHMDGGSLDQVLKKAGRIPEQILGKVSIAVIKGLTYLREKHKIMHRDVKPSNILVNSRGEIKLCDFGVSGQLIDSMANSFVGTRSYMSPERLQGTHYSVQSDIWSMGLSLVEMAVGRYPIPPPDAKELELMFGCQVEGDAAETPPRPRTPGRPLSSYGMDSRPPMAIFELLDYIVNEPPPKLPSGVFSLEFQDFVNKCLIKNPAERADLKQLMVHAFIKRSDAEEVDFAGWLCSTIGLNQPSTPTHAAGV

With `Cc1ccc([N+](=O)[O-])cc1S(=O)(=O)N(C)/N=C/c1cnn2ccc(C#N)cc12`, the Activity in series [1] worked out at 15%; in series [4] it was 19%; in series [5] it was 9%; in series [6], 18%; in series [7] it was 5%; in series [8] it was 42%. For the same compound, the Activity in [9] was 4%; in series [10], 55%; in series [12] it was 1%; in series [13], 10%; in series [18] it was “Non-toxic”. Besides, the IC50 in [2] amounted to 23 nM; in series [11], 0.5 nM; in [14] it was 1400 nM; in series [15], 1.1 nM; in series [16] it was 26 nM; in [17] it was 46 nM. Further, the inhibition result in [3] was “inactive”.

(Values after ChEMBL document CHEMBL1926509, “Discovery of pyrazolo[1,5-a]pyridines as p110α-selective PI3 kinase inhibitors” (Bioorg Med Chem, 2012).)
